Screening results from PubChem BioAssay.
Hits are enriched below; roughly 1.3% of the tested compounds scored in any of these assays.
ARFGAP1 inhibitor – inhibitors of rat ARFGAP1 GAP activity, primary screen, biochemical, fluorescence polarization, GDP tracer. ADP-ribosylation factor GTPase-activating protein 1 (Rattus norvegicus), Q62848. Arfgap1-stimulated ARF1 GTP hydrolysis, GDP FP detection. inhibition, % at 16.5 µM. 360,000 tested, 0.26% active. AID 651572, 2012;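 active means inhibition above a per-plate limit, mean inhibition of low control wells plus 3 SD, cut at about 25% in these data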;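 further: 0% = DMSO wells with enzyme and 100% = wells lacking Arfgap1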
Target sequence (Q62848 1-136 limits assumed): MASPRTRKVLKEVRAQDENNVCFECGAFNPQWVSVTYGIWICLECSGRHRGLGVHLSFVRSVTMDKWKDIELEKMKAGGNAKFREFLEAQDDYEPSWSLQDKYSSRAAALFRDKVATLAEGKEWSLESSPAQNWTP
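System: truncated rat Arfgap1 GAP domain / Medium: HEPES-based buffer, pH 7.5 / Also added: N-terminally truncated human ARF1-GTP substrate / Incubation: enzyme reaction 120 min at 25 °C after 20 min preincubation / Measured by: FP of antibody-bound GDP Alexa 633 tracer, ex 620/em 688 nm / Replicates: singlicate, each compound tested once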
LEDGF integ inh – blockers of LEDGF/p75-dependent integrase strand transfer – biochemical, TR-FRET, high throughput, primary screen; HIV-1 integrase (with human LEDGF/p75); TR-FRET IN-LEDGF/p75 DNA integration, Eu/Cy5; inhibition, % at 3.7 µM; 370,000 tested, 0.64% active; AID 743269, 2014;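 active means inhibition above the screen-wide mean plus 3 SD, cut at about 13% in these data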;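 further: signal is the Cy5 over europium emission ratio at 671 and 618 nm; 0% = plate median of compound wells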
TDP2 inh – human TDP2 enzyme inhibitors, primary screen, biochemical, epi absorbance, recombinant enzyme; AID 720702, 2013; T5PNP hydrolysis, p-nitrophenol absorbance 415 nm; 370,000 tested, 0.34% active; inhibition, % at 12.8 µM;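 active means inhibition above the mean of all tested compounds plus 3 SD, set per campaign, cut at about 25% in these data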;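 further: 0% = DMSO with enzyme and 100% = buffer with substrate but no TDP2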
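System – recombinant human TDP2 · Amount – 120 nM TDP2 per well · Buffer or medium – Mg2+-containing Tris-HCl buffer, pH 7.5 · Reagent – T5PNP substrate, 5 mM · Dosing – 12.8 µM single point, 1% DMSO · Incubation – 2 h at 37 °C · Measured by – epi absorbance · Read-out basis – percent inhibition · Benchmarks – high control without enzyme, low control DMSO plus TDP2 · Repeats – singlicate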
ASAP1 GAP inh – inhibitors of human ASAP1 ArfGAP activity, primary screen, biochemical, fluorescence polarization. inhibition, % at 16.5 µM. ASAP1-stimulated ARF1 GTP hydrolysis, GDP FP detection. Arf-GAP with SH3 domain, ANK repeat and PH domain-containing protein 1 (Homo sapiens), …. 360,000 tested, 0.19% active; in the data active means inhibition above about 25%;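 further: 0% = vehicle with enzyme and substrate and 100% = no enzyme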
Casp6 inh – human caspase-6 inhibitors, primary screen, biochemical, VEID-R110 fluorescence, single point, set 2 | purified caspase-6, Z-VEID-R110 cleavage fluorescence | inhibition, % at 12.5 µM | 350,000 tested, 0.53% active | AID 686996, 2013;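 active means mean inhibition across replicates at least about 35%, with every replicate also reaching that limit, limit read from the data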;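 further: 0% = median of neutral control wells and 100% = no fluorescence left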
Target sequence (P55212 24-179 limits assumed): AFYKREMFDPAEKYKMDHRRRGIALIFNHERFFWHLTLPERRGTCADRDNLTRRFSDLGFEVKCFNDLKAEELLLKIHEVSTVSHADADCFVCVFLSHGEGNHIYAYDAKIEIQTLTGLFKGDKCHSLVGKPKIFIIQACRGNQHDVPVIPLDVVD
Target sequence (P55212 194-293 limits assumed): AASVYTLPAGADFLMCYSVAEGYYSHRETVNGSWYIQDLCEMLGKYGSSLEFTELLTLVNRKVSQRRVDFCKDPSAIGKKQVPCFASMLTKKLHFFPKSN
* = called active by the depositor; / = no result given; ! = a repeat was not active.

SMILES	ARFGAP1 inhibitor	LEDGF integ inh	TDP2 inh	ASAP1 GAP inh	Casp6 inh
CC1C(=O)N2CCCc3cc(NC(=O)C(=O)NCc4ccc5c(c4)OCO5)cc1c32 (stereo unspecified)	-2	-2	17	1	5
c1coc(-c2nc3ccccc3nc2-c2ccco2)c1	-6	48*	28*	-3	69*
COc1ccc(-c2cc(C(=O)NC(Cc3cc4ccccc4[nH]3)C(=O)O)c(C)o2)cc1OC (stereo unspecified)	14	0	-5	-7	48*
Cc1ccc(Cc2c(-c3ccco3)nc3ccc(Br)cn23)cc1	0	2	10	-9	-1
Cc1cc(Oc2ccc(-c3nnc(-c4ccccc4)o3)cc2[N+](=O)[O-])ccc1Cl	-4	5	6	-1	/
Cc1ccc(CN2CC(=O)N3[C@H](C2)[C@H](c2ccc(Br)cc2)[C@@H]3CO)cc1	/	/	/	/	0
FC(F)(F)c1nc(N2CCCC2)ncc1-c1nnnn1-c1ccccc1	-13	-5	-8	-4	/
O=Cc1cc(N=Nc2cccc(C(=O)O)c2)ccc1O	8	1	-6	4	8
O=C(O)Cc1ccc(OCc2ccc(Cl)nc2)cc1	3	1	3	-8	-6
O=C(NCCO)c1cccc(-c2cccc3nncn23)c1	7	3	-7	10	19
Cc1ccc(-n2nnnc2SCC(=O)NC2CC2)cc1C	10	-1	10	7	57*
C[C@H](CO)N1C[C@H](C)[C@@H](CN(C)S(=O)(=O)c2ccc3c(c2)OCCCO3)OCc2cn(nn2)CCCC1=O	1	4	-9	-5	47*!
Cc1ccc(Nc2nc(-c3cccs3)cs2)nc1	8	-6	7	10	7
O=C1CC(N2CCSCC2)C(=O)N1c1cccc(Cl)c1 (stereo unspecified)	1	-2	2	4	44*
O=C(CSc1nnc(-c2ccco2)n1-c1ccccc1Cl)Nc1cccc(C(=O)O)c1	-6	0	18	1	55*
C[C@H](CO)N1C[C@H](C)[C@@H](CN(C)C(=O)c2ccncc2)OCc2cnnn2CCCC1=O	-7	1	-7	-4	39*!
O=C1Cc2ccccc2C(=O)N1c1ccc(F)cc1Cl	-4	11	-16	5	44*
O=c1oc2c3c4c(cc2c(C(F)(F)F)c1CCN1CCOCC1)CCCN4CCC3	1	4	-17	10	/
CS(=O)(=O)c1ccc2nc(NC(=O)CN3CCN(Cc4ccccc4)CC3)sc2c1	11	1	-3	7	/
COC(=O)c1c(C)oc(C)c1S(=O)(=O)N1CCCC1	-1	-5	-18	-9	-5
CC(=O)Nc1ccccc1OCC(=O)c1cc(C)n(Cc2cccs2)c1C	3	-4	8	5	/
COc1ccc(/C=C2\Oc3cc(OCC(=O)N4CC(O)C[C@H]4C(=O)O)ccc3C2=O)c(OC)c1OC (stereo partly specified)	7	0	-8	14	-5
CCCNC(=O)C1(C)CCN(C(=O)c2cc(C)nn2C(C)(C)C)C1 (stereo unspecified)	9	1	-2	7	1
C[C@@H]1CN([C@H](C)CO)C(=O)c2cc(C3=CCCC3)cnc2O[C@H]1CN(C)C(=O)NC1CCCC1	/	/	/	/	0
CCCCCC(=O)Nc1cc(S(=O)(=O)O)cc2cc(S(=O)(=O)O)cc(O)c12	-21	91*	-2	-5	98*
SMILES	ARFGAP1 inhibitor	LEDGF integ inh	TDP2 inh	ASAP1 GAP inh	Casp6 inh
O=C(Nc1cc([N+](=O)[O-])ccc1O)c1ccc2c(c1)C(=O)N(Cc1ccco1)C2=O	-1	4	-8	-14	42*
CCCS(=O)(=O)NCCc1cc2c(OC)ccc(OC)c2[nH]c1=O	1	2	-2	4	/
Cc1ccc(CNC(=O)Cc2csc(Nc3nc(=S)[nH]c4ccccc34)n2)cc1	-7	-1	-3	11	41*
Cc1nn(-c2ccccc2)c2c1C(c1ccncc1)C(C#N)=C(N)O2 (stereo unspecified)	10	-3	5	6	/
CO[C@@H]1CN(C)C(=O)c2cc(NC(C)=O)ccc2OC[C@H](C)N(C(=O)CN2CCOCC2)C[C@@H]1C	/	/	/	/	0
O=C(CCc1ccc(O)c(O)c1)N/N=C/c1ccc2c(c1)OCO2	4	33*	12	7	13
Cc1cccc(N2NC(=O)/C(=C/c3ccc(-c4ccc(Cl)c(C(=O)O)c4)o3)C2=O)c1	0	5	-9	0	52*
COCCOC(=O)N1C(=O)[C@@]2(c3cc(C#CCNC(N)=O)ccc31)[C@H](C(N)=O)[C@H]1C(=O)O[C@H](c3ccccc3)[C@H](c3ccccc3)N1[C@@H]2c1ccccc1OCCO	/	/	/	/	-2
CC(=O)OCC1=C(C(=O)O)N2C(=O)C(NC(=O)c3ccc(COc4ccc(Cl)cc4)o3)C2SC1 (stereo unspecified)	8	2	1	4	60*
N/C(=N\OS(=O)(=O)c1ccc(Cl)cc1)c1ccncc1	-3	3	4	-1	-9
COc1cccc(S(=O)(=O)Nc2ccc3c(c2)[C@H]2C[C@@H](CC(=O)NC4CCCCC4)O[C@H](CO)[C@H]2O3)c1	/	/	/	/	64*
O=C(Nc1cccc2c(=O)[nH][nH]c(=O)c12)c1ccc([N+](=O)[O-])cc1	-3	-2	-7	-9	42*
CCCCC[C@H](O)/C=C/C1C(=O)C=C[C@H]1C/C=C\CCCC(=O)OC (stereo partly specified)	-3	7	-14	5	53*
Cc1ccc(OCC(=O)Nc2cc(S(=O)(=O)N3CCCCC3)ccc2C)c([N+](=O)[O-])n1	7	0	-12	9	/
COc1cccc(CC(O)CC2c3c(cc4c(c3OC)OCO4)CCN2C)c1 (stereo unspecified)	10	1	-2	-1	-2
N#CC(C#N)=C(N)/C(C#N)=C/c1cc(O)c(O)c(O)c1	4	5	-4	2	41*
C[C@H](CO)N1C[C@H](C)[C@@H](CN(C)Cc2ccc(Cl)c(Cl)c2)Oc2c(NS(=O)(=O)c3ccc(F)cc3)cccc2C1=O	1	0	3	31*	0
CCc1cccc(OCCn2ccnc2)c1	3	1	17	-1	/
C=CC1=C(C(=O)O)N2C(=O)C(NC(=O)Cc3ccccc3)C2SC1 (stereo unspecified)	2	0	-1	-1	96*
COc1cccc(-n2c(C)cc(/C=C3/C(=N)N4C(=NC3=O)SN=C4S(C)(=O)=O)c2C)c1	-9	2	-7	11	43*
COc1ccc(NC(=O)Nc2ccc3c(c2)CC(=O)N([C@H](C)CO)C[C@@H](C)[C@@H](CN(C)Cc2ccncc2)O3)cc1	/	/	/	/	0
